The nature of test [1]: Antioxidant activity of the compound assessed as ascorbic acid equivalent of ferric tripyridyl triazine reducing activity at 200 ug/mL after 15 mins by FRAP assay. Format: functional. In a few lines: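 FRAP, modified Benzie and Strain method. Fe(III)-TPTZ reagent made with TPTZ in 40 mM HCl, FeCl3 solution and acetate buffer pH 3.6. 200 µL sample solution mixed with 3 mL reagent and held 15 min at 37 °C. Fe(II)-TPTZ read at 593 nm against an ascorbic acid standard, expressed as ascorbic acid equivalents (mmol/100 g compound).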

In test [2] the test system is Mycobacterium tuberculosis. Kind of test: Antitubercular activity against Mycobacterium tuberculosis H37Rv assessed as growth inhibition at 250 ug/mL after 12 to 28 days by Lowenstein-Jensen method relative to control. Type of test: functional. To be noted: read-out: GI. The procedure, abridged: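 Modified Lowenstein-Jensen method. Compound at 250 in DMSO added to liquid L-J medium, then sterilized by inspissation and incubated 24 h at 37 °C. Streaked with H37Rv harvested in 0.85% saline (5 × 10⁴ bacilli/tube) and incubated at 37 °C. Colonies read at 12, 22 and 28 days versus drug-free control; no colonies or <20 colonies scored as inhibition.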

Test [3] has as its system Candida albicans. The test is described as follows: Antifungal activity against Candida albicans MTCC 227 assessed as growth inhibition after overnight incubation by NCCLS broth microdilution method. Format: functional. In a few lines: (§1)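 Broth microdilution per NCCLS in Mueller Hinton broth, compounds diluted in DMSO. Primary screen at 500, 250 and 200 µg/mL; actives retested at 100, 62.5, 50, 25 and 12.5 µg/mL. Tubes incubated overnight at 37 °C. […] Non-growing tubes subcultured overnight at 37 °C to judge bacteriostatic versus bactericidal action.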
On the technique in general: Broth dilution looks for growth in wells or tubes with falling amounts of substance.

The test system of test [4] is Aspergillus fumigatus. Kind of test: Antifungal activity against Aspergillus fumigatus MTCC 3008 assessed as growth inhibition after overnight incubation by NCCLS broth microdilution method. Format: functional. In a few lines:
as §1

Test [5] relates to Vibrio cholerae. The test is described as follows: Antibacterial activity against Vibrio cholerae MTCC 3906 assessed as growth inhibition after overnight incubation by NCCLS broth microdilution method. Type of test: functional.
Test [6] relates to Salmonella typhi. The test is described as follows: Antibacterial activity against Salmonella typhi MTCC 98 assessed as growth inhibition after overnight incubation by NCCLS broth microdilution method. Format: functional, Salmonella enterica subsp. enterica serovar Typhi. To be noted: Salmonella enterica.
Test [7] concerns Escherichia coli. Kind of test: Antibacterial activity against Escherichia coli MTCC 443 assessed as growth inhibition after overnight incubation by NCCLS broth microdilution method. Format: functional. The procedure, abridged: as §1
Test [8] has as its system Streptococcus pneumoniae. The test is described as follows: Antibacterial activity against Streptococcus pneumoniae MTCC 1936 assessed as growth inhibition after overnight incubation by NCCLS broth microdilution method. Type of test: functional. In a few lines:
as §1

Test [9] deals with Clostridium tetani. Kind of test: Antibacterial activity against Clostridium tetani MTCC 449 assessed as growth inhibition after overnight incubation by NCCLS broth microdilution method. Type of test: functional.
For test [10], the system named is Bacillus subtilis. Kind of test: Antibacterial activity against Bacillus subtilis MTCC 441 assessed as growth inhibition after overnight incubation by NCCLS broth microdilution method. Type of test: functional. In a few lines:
as §1

Converted amounts (≈) assume the structure as drawn.

The MIC is the lowest concentration found to suppress growth. Turning to `N#CC1=C(N)N(c2ccc(F)c(F)c2)C2=C(C(=O)CCC2)C1c1cc2ccccc2nc1Oc1ccc(C#N)cc1` (stereo unspecified), the Activity in test [1] came to 193 equiv. Besides, the inhibition of growth at 250 µg/mL in test [2] was 75%. Moreover, the MIC was 250 mg/L (≈ 458 µM) in test [3]; above 1000 mg/L in test [4]; 100 mg/L (≈ 183 µM) in test [5]; 125 mg/L (≈ 229 µM) in test [6]; 100 mg/L (≈ 183 µM) in test [7]; 100 mg/L (≈ 183 µM) in test [8]. For the same compound, the minimum inhibitory concentration (MIC) in test [9] turned out to be 100 mg/L (≈ 183 µM); in test [10] it was 250 mg/L (≈ 458 µM).
As for `Cc1ccc2nc(Oc3ccc(C#N)cc3)c(C3C(C#N)=C(N)N(c4cc(F)ccc4F)C4=C3C(=O)CCC4)cc2c1` (stereo unspecified), in test [1], the Activity was 239 equiv. The inhibition of growth at 250 µg/mL in test [2] is 80%. Also, the minimum inhibitory concentration (MIC) in test [3] was 250 mg/L (≈ 447 µM); in test [4], above 1000 mg/L; in test [5] it was 62.5 mg/L (≈ 112 µM); in test [6], 50 mg/L (≈ 89.4 µM); in test [7] it was 100 mg/L (≈ 179 µM); in [8] it was 250 mg/L (≈ 447 µM). The MIC in test [9] was determined as 200 mg/L (≈ 357 µM); in [10] it was 125 mg/L (≈ 223 µM).
For `COc1ccc2nc(Oc3ccc(C#N)cc3)c(C3C(C#N)=C(N)N(c4cccc(C(F)(F)F)c4)C4=C3C(=O)CCC4)cc2c1` (stereo unspecified), the Activity in [1] worked out at 260 equiv. Also, the inhibition of growth at 250 µg/mL in test [2] was found to be 23%. Further, the MIC in test [3] was found to be 500 mg/L (≈ 823 µM); in test [4], 1000 mg/L (≈ 1650 µM); in test [5] it was 100 mg/L (≈ 165 µM); in [6] it was 125 mg/L (≈ 206 µM); in test [7], 200 mg/L (≈ 329 µM); in test [8], 125 mg/L (≈ 206 µM). Moreover, the minimum inhibitory concentration (MIC) came out at 500 mg/L (≈ 823 µM) in [9] and 200 mg/L (≈ 329 µM) in test [10].
With `CC1(C)CC(=O)C2=C(C1)N(c1cccc(C(F)(F)F)c1)C(N)=C(C#N)C2c1cc2ccccc2nc1Oc1ccc(C#N)cc1` (stereo unspecified), in test [1], the Activity was determined as 20.2 equiv. Besides, the inhibition of growth at 250 µg/mL in [2] worked out at 45%. In addition, the MIC in test [3] was found to be 1000 mg/L (≈ 1650 µM); in [4] it was 1000 mg/L (≈ 1650 µM); in [5], 200 mg/L (≈ 330 µM); in test [6] it was 200 mg/L (≈ 330 µM); in test [7] it was 250 mg/L (≈ 413 µM); in test [8], 200 mg/L (≈ 330 µM). In addition, the minimal inhibitory concentration (MIC) in test [9] stood at 200 mg/L (≈ 330 µM); in test [10], 250 mg/L (≈ 413 µM).
Turning to `COC1=CC(=O)C[C@@H](C)[C@]12Oc1c(Cl)c(OC)cc(OC)c1C2=O` [GRISEOFULVIN], the MIC in [3] worked out at 500 mg/L (≈ 1420 µM); in test [4] it was 100 mg/L (≈ 283 µM).
As for `Cc1ccc2nc(Oc3ccc(C#N)cc3)c(C3C(C#N)=C(N)N(c4ccc(F)c(F)c4)C4=C3C(=O)CC(C)(C)C4)cc2c1` (stereo unspecified), the Activity in test [1] turned out to be 122 equiv. Further, in test [2], the inhibition of growth at 250 µg/mL was 32%. The minimum inhibitory concentration (MIC) in test [3] is above 1000 mg/L; in [4] it was 1000 mg/L (≈ 1700 µM); in [5] it was 250 mg/L (≈ 425 µM); in [6] it was 250 mg/L (≈ 425 µM); in test [7], 200 mg/L (≈ 340 µM); in [8], 200 mg/L (≈ 340 µM). Moreover, the MIC in test [9] and in test [10] was 250 mg/L (≈ 425 µM) in each case.
Take `O=C(O)c1cn(C2CC2)c2cc(N3CCNCC3)c(F)cc2c1=O` [CIPROFLOXACIN]: the minimal inhibitory concentration (MIC) was determined as 25 mg/L (≈ 75.4 µM) in test [5], 25 mg/L (≈ 75.4 µM) in test [6], 25 mg/L (≈ 75.4 µM) in test [7] and 50 mg/L (≈ 151 µM) in test [8].
In the case of NYSTATIN, the minimum inhibitory concentration (MIC) in [3] and in test [4] was 100 mg/L in each case.
Consider `CCn1cc(C(=O)O)c(=O)c2cc(F)c(N3CCNCC3)cc21` [NORFLOXACIN], for which the MIC in [5] amounted to 10 mg/L (≈ 31.3 µM); in test [6], 10 mg/L (≈ 31.3 µM); in test [7], 10 mg/L (≈ 31.3 µM); in test [8], 10 mg/L (≈ 31.3 µM); in test [9] it was 50 mg/L (≈ 157 µM); in [10], 100 mg/L (≈ 313 µM).
Regarding `O=C(N[C@H](CO)[C@H](O)c1ccc([N+](=O)[O-])cc1)C(Cl)Cl` [CHLORAMPHENICOL], the minimum inhibitory concentration (MIC) in test [5], in test [6], in [7], in test [8], in test [9] and in [10] was 50 mg/L (≈ 155 µM) in each case.
Take `CC1(C)S[C@@H]2[C@H](NC(=O)[C@H](N)c3ccccc3)C(=O)N2[C@H]1C(=O)O` [AMPICILLIN]: the MIC was determined as 100 mg/L (≈ 286 µM) in [5]; 100 mg/L (≈ 286 µM) in test [6]; 100 mg/L (≈ 286 µM) in [7]; 100 mg/L (≈ 286 µM) in [8]; 250 mg/L (≈ 715 µM) in test [9]; 250 mg/L (≈ 715 µM) in test [10].

The record behind these values is ChEMBL document CHEMBL2375307, “Synthesis and identification of β-aryloxyquinoline based diversely fluorine substituted N-aryl quinolone derivatives as a new class of antimicrobial, antituberculosis and antioxidant agents” (Eur J Med Chem, 2013).
